Sampled rows, rich in hits. Any-hit rate of the full collection: about 2.9%.
HSP90 inh: HSP90 refolding inhibition in rabbit reticulocyte lysate | AID 1789 | actives 0.91% (n = 290,000) | inhibition, % at 5.6 µM | luciferase refolding luminescence, 3 h;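 active = inhibition above the screen-wide mean plus 3 SD, computed separately per campaign, cut at about 16% in these data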;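 note: 0% = DMSO wells and 100% = 60 µM geldanamycin wells; inhibitors lower the luminescence because luciferase stays unfolded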
SENP8 block-1: blocks human SENP8 cleavage of Nedd8 substrate; recombinant SENP8, Nedd8 substrate fluorescence; actives 0.64% (n = 360,000); Q96LD8; AID 602440; inhibition, % at 20 µM; in the data active = inhibition mostly above about 40%, no sharp cut-off; inactive = mostly below about 27%
Target sequence (Q96LD8 whole entry, looked up): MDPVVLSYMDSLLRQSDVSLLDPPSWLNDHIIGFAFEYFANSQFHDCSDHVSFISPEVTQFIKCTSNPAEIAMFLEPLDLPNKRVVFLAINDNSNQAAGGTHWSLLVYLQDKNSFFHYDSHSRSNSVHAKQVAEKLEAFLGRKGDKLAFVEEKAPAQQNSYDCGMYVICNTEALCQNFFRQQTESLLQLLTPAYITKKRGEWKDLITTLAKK
SENP7 block: SENP7 protease inhibition; AID 434973; Q9BQF6; recombinant SENP7, Z-RLRGG-aminoluciferin luminescence, 40 min; actives 1.5% (n = 330,000); inhibition, % at 5 µM;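 active = inhibition above about 50% at the single test dose, limit read from the data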;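 note: plate controls were DMSO with enzyme for no effect and no enzyme buffer wells for full effect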
Target sequence (Q9BQF6 706-1050 limits assumed): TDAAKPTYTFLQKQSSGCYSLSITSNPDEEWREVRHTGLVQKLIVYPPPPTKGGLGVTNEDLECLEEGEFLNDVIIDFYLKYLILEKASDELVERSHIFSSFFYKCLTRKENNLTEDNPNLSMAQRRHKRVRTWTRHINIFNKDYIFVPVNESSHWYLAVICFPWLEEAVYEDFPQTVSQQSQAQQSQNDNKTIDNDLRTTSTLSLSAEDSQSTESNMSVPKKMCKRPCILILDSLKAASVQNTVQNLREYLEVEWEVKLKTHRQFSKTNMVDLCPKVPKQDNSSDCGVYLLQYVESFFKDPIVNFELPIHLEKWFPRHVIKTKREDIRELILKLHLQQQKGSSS
SENP1 FRET inh: blocks the human SENP1 SUMO protease catalytic domain. recombinant SENP1 catalytic domain, CyPet-SUMO1-YPet FRET cleavage. inhibition, % at 10 µM. actives 0.21% (n = 360,000). Q9P0U3;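 active = inhibition at least 30% at 10 µM, raw YFP signal under a set limit, fluorescence ratio 0.5 to 1.5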;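 note: 0% = enzyme with DMSO and 100% = no enzyme wells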
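Controls: no-enzyme wells low, DMSO-plus-enzyme wells high control. Test system: human recombinant His6-tagged SENP1 catalytic domain enzyme. Reagent: SFCypet-SUMO1-SFYpet FRET protein substrate, 25 nM final. Doses: one dose per compound, 10 µM, 0.5% DMSO. Detection: FRET, CFP and YFP emission. Timing: 50 min reaction at room temperature.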
SENP6 block: blocks the human protease SENP6; Q9GZR1; inhibition, % at 10 µM; Recombinant SENP6 catalytic domain, aminoluciferin luminescence; actives 1.8% (n = 330,000);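 active = inhibition above about 50% at the single tested dose, limit read from the data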;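 note: plate controls were DMSO wells with enzyme for no effect and DMSO wells lacking enzyme for full effect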
SENP8 block-2: blocks the human protease SENP8. purified SENP8, Z-RLRGG-aminoluciferin cleavage, luminescence. inhibition, % at 10 µM. actives 1.2% (n = 330,000). AID 2540; in the data active = inhibition above about 50%
SENP8 confirm: confirmation of human SENP8 protease inhibitors | shares compounds with SENP7 block | Recombinant SENP8, Z-RLRGG-aminoluciferin luminescence, 60 min | inhibition, % at 12.5 µM | actives 40% (n = 6,200) | AID 488912;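 active = mean inhibition across replicates above about 50%, limit read from the data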
SENP6 conf: confirmation of human SENP6 protease inhibitors. shares compounds with SENP7 block. recombinant SENP6, Z-RLRGG-aminoluciferin luminescence. inhibition, % at 12.5 µM. actives 58% (n = 6,200). AID 488915
SENP7 conf: confirmation of human SENP7 protease inhibitors; shares compounds with SENP7 block; recombinant SENP7, Z-RLRGG-aminoluciferin luminescence, 40 min; inhibition, % at 12.5 µM; actives 69% (n = 6,200); AID 488917
Casp3 select: inhibits human caspase-3 in SENP selectivity test; shares compounds with SENP7 block; purified caspase-3, Z-DEVD-aminoluciferin luminescence, 60 min; inhibition, % at 12.5 µM; actives 60% (n = 6,200); AID 488918;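 active = mean inhibition above about 50%, limit read from the data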;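 note: plate controls were enzyme with DMSO for no effect and wells without caspase-3 for full effect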
Luc interf: interferes with luciferase luminescence in SENP counter-screen | Pre-incubated SENP8/Z-RLRGG-aminoluciferin, luciferase luminescence interference | actives 39% (n = 6,200) | inhibition, % at 12.5 µM | shares compounds with SENP7 block;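 active = mean inhibition above about 50% when retested at one dose, limit read from the data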;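 note: plate controls were DMSO wells with completed reaction for no effect and substrate without enzyme for full effect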
Numbers without * were called inactive; x = no result given.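 Rule for the calls, unless noted: active = mean inhibition above about 50% in the one-dose retest (limit read from the data); inactive = the rest.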

SMILES	HSP90 inh	SENP8 block-1	SENP7 block	SENP1 FRET inh	SENP6 block	SENP8 block-2	SENP8 confirm	SENP6 conf	SENP7 conf	Casp3 select	Luc interf
c1ccc(-c2nnc(-c3ccccn3)nn2)nc1	x	33.1	10.7	1.9	13.9	79.4*	-4.2	54.5*	85.1*	85.7*	65.6*
COC(=O)c1ccc(N=Nc2ccccc2)cc1	-5.3	12.4	58.7*	1.4	14.8	47.3	9.8	57.0*	85.7*	49.2	34.7
Clc1ccccc1-c1nc(-c2ccncc2)no1	0.8	12.3	80.3*	1.1	81.4*	75.1*	82.2*	84.1*	97.1*	84.2*	70.6*
CCN(CC1CCCO1)C(=O)CCc1nnc(CCc2ccccc2)o1 (stereo not given)	x	12.0	x	2.4	x	x	x	x	x	x	x
COc1ccc(-c2csc(NC(=O)c3ccccc3Br)c2C(=O)O)cc1	-2.8	5.0	5.8	0.8	52.5*	29.8	49.4	48.6	68.5*	47.9	61.6*
Cc1ccc(C(=O)CCC(=O)OCC(=O)NNC(=O)c2ccccc2Cl)cc1	x	6.2	-3.3	0.7	-3.2	-5.6	x	x	x	x	x
CCOC(=O)C1CCCN(C(=O)CCCn2nnnc2CN2CCC(C)CC2)C1 (stereo not given)	0.5	7.9	-12.5	-1.4	9.2	-0.8	x	x	x	x	x
COC(=O)c1sccc1NC(=O)c1cccc(OC)c1	0.5	17.4	-11.3	2.9	-4.4	-8.5	x	x	x	x	x
COc1cccc(/C=C2\SC(=S)N(CCCC(=O)Nc3ccc(C(=O)O)cc3)C2=O)c1	-2.5	8.8	81.4*	1.5	83.9*	83.6*	67.4*	76.5*	61.5*	58.4*	15.3
C=CCn1c(SCC(=O)N2CCc3ccccc3C2)nc2sc(C)c(C)c2c1=O	-3.0	19.1	0.2	-1.7	-0.7	-1.3	x	x	x	x	x
CCn1c(SCC(=O)N/N=C/c2ccccc2OCC(=O)O)nnc1-c1ccccc1	-3.6	x	-3.5	x	69.9*	1.4	-3.0	-0.1	-2.6	5.8	7.0
Cn1c(=O)[nH]c2nc[nH]c2c1=O	x	13.1	3.8	-2.7	9.4	-3.7	x	x	x	x	x
COc1ccc(/C=N/Nc2ccccn2)cc1O	-3.9	10.7	33.1	2.0	57.3*	12.4	42.2	35.7	77.3*	71.9*	64.0*
Brc1ccc(-c2cn3nc4c(nc3n2)CCCC4)cc1	0.7	-405.6	19.9	-15.1	69.9*	73.9*	38.0	66.4*	59.9*	43.2	10.5
NC(=O)c1ccsc1NC(=O)CCc1ccccc1	-1.1	11.6	13.8	-6.6	19.0	-3.6	x	x	x	x	x
Cc1nc2ncccn2c1-c1csc(Nc2ccc(O)cc2)n1	0.3	-9.8	-0.7	3.4	-6.6	7.2	x	x	x	x	x
COc1ccc(/C=C(\C#N)C(=O)Nc2cccc(C)n2)cc1	1.2	8.4	36.2	2.4	50.5*	50.7*	10.9	17.5	16.5	10.6	20.8
O=C(COc1ccc([N+](=O)[O-])cc1)NNC(=O)Nc1cccc(F)c1	3.4	14.7	6.1	0.9	-6.0	-7.4	x	x	x	x	x
CCN1CCc2nc3sc(C(=O)N4CCc5ccccc5C4)c(N)c3cc2C1	3.0	-192.9	2.7	-22.5	6.3	2.4	x	x	x	x	x
Cc1nc2ccccc2c2c1C(=O)N(c1cccc(C(=O)O)c1)C2=O	2.5	8.5	-3.8	1.9	-3.1	4.5	x	x	x	x	x
COc1ccccc1/C=C/C(=O)Nc1ccc2c(c1)OCCO2	0.9	4.0	60.0*	-0.3	67.4*	51.6*	68.2*	66.1*	86.1*	49.1	63.0*
OCc1ccc(N=Nc2ccccc2)cc1	x	19.6	54.9*	3.0	43.0	23.7	35.4	34.8	73.5*	51.7*	53.2*
c1ccc2sc(Nc3nc4cc5c(cc4s3)OCO5)nc2c1	4.2	-327.7	63.7*	-25.4	24.5	-10.7	4.9	11.9	35.5	21.8	9.6
COC(=O)[C@H](CC(C)C)N(Cc1ccccc1)S(=O)(=O)N(Cc1ccc(OC)cc1)[C@@H](CC(C)C)C(=O)OC	x	16.7	-7.9	0.6	-9.3	5.8	x	x	x	x	x
COc1cc(/C=C2\SC(=O)N(c3cccc(Cl)c3)C2=O)cc([N+](=O)[O-])c1O	3.3	21.0	-1.2	2.4	-5.2	8.4	x	x	x	x	x
SMILES	HSP90 inh	SENP8 block-1	SENP7 block	SENP1 FRET inh	SENP6 block	SENP8 block-2	SENP8 confirm	SENP6 conf	SENP7 conf	Casp3 select	Luc interf
Cc1nc2cc(NC(=O)c3ccc(Br)s3)ccc2s1	0.2	12.7	70.4*	1.2	70.4*	46.5	22.4	50.7*	90.9*	47.5	-0.4
COc1ccc(CCNC(=O)Nc2nc(C(N)COCc3ccccc3)cs2)cc1OC (stereo not given)	x	22.1	x	2.0	x	x	x	x	x	x	x
O=C(C1CC(c2ccccc2O)=NO1)N1CCCCC1 (stereo not given)	1.2	3.4	73.6*	1.5	-16.9	-4.3	-10.8	-6.6	-12.9	7.7	7.3
O=C(Nc1nnc(Cc2ccc(F)cc2)s1)Nc1ccccc1F	-0.4	26.6	2.8	-2.3	-6.3	-5.2	x	x	x	x	x
COc1ccc(C(=O)O/N=C(\N)c2ccc(OC)c(OC)c2)c(OC)c1	-1.2	30.2	0.2	-2.0	3.8	-8.1	x	x	x	x	x
NC(=O)c1ccc(NC(=O)COC(=O)CCN=C2NS(=O)(=O)c3ccccc32)cc1	x	3.5	6.6	-1.8	-5.2	-2.2	x	x	x	x	x
COc1ccc(CCNC(=O)CSc2nc3[nH]ncc3c(=O)n2-c2ccc(C)c(Cl)c2)cc1OC	1.4	-6.0	x	0.1	x	x	x	x	x	x	x
O=C(Nc1nnc(C(F)(F)F)s1)C1COc2ccccc2O1 (stereo not given)	-2.0	14.7	64.3*	3.2	82.7*	67.4*	80.8*	80.2*	95.4*	91.0*	84.8*
O=C(Nc1ccc2nc3n(c(=O)c2c1)CCCCC3)c1ccccc1[N+](=O)[O-]	-3.0	18.0	10.7	0.9	-3.9	0.5	x	x	x	x	x
O=C(CNc1cccc2ccccc12)N/N=C/c1ccc([N+](=O)[O-])o1	1.5	-98.7	39.2	-3.3	80.4*	8.8	21.5	40.1	11.5	0.4	-1.1
COc1ccc(CCNC(=O)c2cc(S(=O)(=O)N3CCOCC3)cn2C)cc1OC	-2.9	0.3	-12.4	2.4	-24.7	-8.1	x	x	x	x	x
O=C(Nc1nnc(Cc2ccccc2F)s1)Nc1ccccc1F	-7.5	0.2	85.4*	-0.3	14.6	-4.3	9.8	11.3	5.0	0.3	0.0
c1ccc(COc2ccc(CN3CCN(c4ccccn4)CC3)cc2)cc1	1.2	19.9	9.3	1.7	53.7*	31.1	58.8*	53.2*	71.7*	36.3	66.5*
